Experimental data as given in ChEMBL document CHEMBL4007404, “Identification of High-Potency Human TLR8 and Dual TLR7/TLR8 Agonists in Pyrimidine-2,4-diamines” (J Med Chem, 2017).
Activity calls are given as the source filed them. The calls are words filed in the database; no cut-off is given here.

How the values were obtained:
Assay type in all cases: cell-based
[1] = target: Toll-like receptor 5 (Homo sapiens) (UniProt O60602); assay: Activity at human TLR5 expressed in HEK293 cells co-expressing secreted alkaline phosphatase assessed as induction of NF-kappaB/AP-1 promoter activity by measuring increase in secreted alkaline phosphatase level by spectrophotometric method
Sequence of Toll-like receptor 5 (Homo sapiens) (O60602 whole entry): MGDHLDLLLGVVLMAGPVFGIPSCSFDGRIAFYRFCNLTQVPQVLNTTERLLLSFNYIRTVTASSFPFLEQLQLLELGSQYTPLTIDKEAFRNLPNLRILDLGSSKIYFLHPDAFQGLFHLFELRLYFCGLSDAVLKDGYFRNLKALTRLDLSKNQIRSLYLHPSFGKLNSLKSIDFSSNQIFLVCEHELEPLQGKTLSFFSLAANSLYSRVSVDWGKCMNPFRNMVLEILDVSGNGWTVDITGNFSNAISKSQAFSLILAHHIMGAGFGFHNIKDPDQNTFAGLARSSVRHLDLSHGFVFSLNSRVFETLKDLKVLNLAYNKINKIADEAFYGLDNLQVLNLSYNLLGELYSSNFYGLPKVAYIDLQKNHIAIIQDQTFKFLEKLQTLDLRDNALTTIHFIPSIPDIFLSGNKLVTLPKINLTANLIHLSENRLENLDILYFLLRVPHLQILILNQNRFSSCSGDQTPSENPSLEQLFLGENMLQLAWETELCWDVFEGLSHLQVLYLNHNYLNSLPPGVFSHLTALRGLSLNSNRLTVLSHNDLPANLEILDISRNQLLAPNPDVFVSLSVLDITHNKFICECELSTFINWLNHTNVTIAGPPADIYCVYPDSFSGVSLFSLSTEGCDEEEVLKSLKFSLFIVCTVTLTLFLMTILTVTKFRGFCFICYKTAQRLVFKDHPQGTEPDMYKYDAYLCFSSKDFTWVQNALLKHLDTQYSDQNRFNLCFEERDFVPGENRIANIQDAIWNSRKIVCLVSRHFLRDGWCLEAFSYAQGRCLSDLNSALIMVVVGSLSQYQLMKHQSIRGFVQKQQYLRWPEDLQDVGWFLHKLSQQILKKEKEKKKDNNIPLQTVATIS
Summary of the method: (§1)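 HEK293 cells stably co-transfected with the relevant human TLR (2, 3, 4, 5, 7, 8 or 9) plus an NF-κB/AP-1-driven secreted alkaline phosphatase reporter, kept in selection medium. Cells at ~10⁵ cells/ml were exposed to graded concentrations of stimuli in 384-well format, liquid-handler assisted. Supernatant sAP was read at 620 nm with an alkaline phosphatase-specific chromogen.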

[2] = target: Toll-like receptor 3 (Homo sapiens) (UniProt O15455); assay: Activity at human TLR3 expressed in HEK293 cells co-expressing secreted alkaline phosphatase assessed as induction of NF-kappaB/AP-1 promoter activity by measuring increase in secreted alkaline phosphatase level by spectrophotometric method; summary of the method: as §1
Sequence of Toll-like receptor 3 (Homo sapiens) (O15455 whole entry): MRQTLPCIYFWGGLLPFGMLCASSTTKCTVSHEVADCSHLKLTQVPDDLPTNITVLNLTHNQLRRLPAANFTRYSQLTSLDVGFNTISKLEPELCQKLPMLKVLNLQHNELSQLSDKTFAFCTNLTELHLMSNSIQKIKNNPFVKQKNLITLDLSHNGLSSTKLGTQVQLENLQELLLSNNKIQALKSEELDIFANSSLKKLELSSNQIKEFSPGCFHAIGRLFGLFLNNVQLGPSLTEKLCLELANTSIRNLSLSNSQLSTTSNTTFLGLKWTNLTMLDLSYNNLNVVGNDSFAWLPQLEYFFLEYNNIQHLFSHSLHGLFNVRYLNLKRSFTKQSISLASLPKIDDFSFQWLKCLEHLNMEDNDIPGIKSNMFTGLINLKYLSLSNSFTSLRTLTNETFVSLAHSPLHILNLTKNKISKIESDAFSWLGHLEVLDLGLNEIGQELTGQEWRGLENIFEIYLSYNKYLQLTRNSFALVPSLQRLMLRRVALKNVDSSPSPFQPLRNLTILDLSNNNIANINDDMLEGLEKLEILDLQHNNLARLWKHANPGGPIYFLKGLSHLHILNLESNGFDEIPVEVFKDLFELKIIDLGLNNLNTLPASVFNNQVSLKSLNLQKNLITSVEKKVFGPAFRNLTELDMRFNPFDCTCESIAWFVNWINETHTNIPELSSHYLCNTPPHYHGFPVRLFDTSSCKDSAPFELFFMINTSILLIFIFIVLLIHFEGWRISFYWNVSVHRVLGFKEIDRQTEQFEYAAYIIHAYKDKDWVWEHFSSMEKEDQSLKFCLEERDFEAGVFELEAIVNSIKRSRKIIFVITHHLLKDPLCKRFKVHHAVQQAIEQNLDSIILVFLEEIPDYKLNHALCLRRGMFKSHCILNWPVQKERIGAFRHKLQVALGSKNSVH

[3] = target: Toll-like receptor 2 (Homo sapiens) (UniProt O60603); assay: Activity at human TLR2 expressed in HEK293 cells co-expressing secreted alkaline phosphatase assessed as induction of NF-kappaB/AP-1 promoter activity by measuring increase in secreted alkaline phosphatase level by spectrophotometric method; summary of the method: as §1
Sequence of Toll-like receptor 2 (Homo sapiens) (O60603 whole entry): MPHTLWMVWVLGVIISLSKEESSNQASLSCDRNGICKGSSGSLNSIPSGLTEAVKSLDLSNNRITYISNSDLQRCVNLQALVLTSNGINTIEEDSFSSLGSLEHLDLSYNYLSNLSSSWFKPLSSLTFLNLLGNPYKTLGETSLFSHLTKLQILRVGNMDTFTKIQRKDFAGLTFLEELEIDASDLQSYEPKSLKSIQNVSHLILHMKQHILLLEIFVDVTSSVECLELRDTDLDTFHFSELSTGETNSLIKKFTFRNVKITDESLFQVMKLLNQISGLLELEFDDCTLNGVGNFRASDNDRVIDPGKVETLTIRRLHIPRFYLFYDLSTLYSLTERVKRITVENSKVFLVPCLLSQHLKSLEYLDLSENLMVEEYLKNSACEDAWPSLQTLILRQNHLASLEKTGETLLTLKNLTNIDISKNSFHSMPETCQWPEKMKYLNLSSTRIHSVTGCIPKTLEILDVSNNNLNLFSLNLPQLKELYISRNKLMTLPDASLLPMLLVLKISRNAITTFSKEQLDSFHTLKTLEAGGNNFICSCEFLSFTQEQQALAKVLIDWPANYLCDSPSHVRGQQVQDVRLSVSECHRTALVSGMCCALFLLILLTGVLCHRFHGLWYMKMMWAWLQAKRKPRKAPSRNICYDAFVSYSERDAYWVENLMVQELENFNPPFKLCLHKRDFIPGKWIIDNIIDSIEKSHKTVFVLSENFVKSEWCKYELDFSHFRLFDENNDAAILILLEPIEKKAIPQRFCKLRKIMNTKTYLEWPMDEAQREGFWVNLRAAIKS

[4] = target: T1, Toll-like receptor 9 (Homo sapiens) (UniProt Q9NR96); assay: Activity at human TLR9 expressed in HEK293 cells co-expressing secreted alkaline phosphatase assessed as induction of NF-kappaB/AP-1 promoter activity by measuring increase in secreted alkaline phosphatase level by spectrophotometric method; summary of the method: as §1
T1 sequence (whole entry): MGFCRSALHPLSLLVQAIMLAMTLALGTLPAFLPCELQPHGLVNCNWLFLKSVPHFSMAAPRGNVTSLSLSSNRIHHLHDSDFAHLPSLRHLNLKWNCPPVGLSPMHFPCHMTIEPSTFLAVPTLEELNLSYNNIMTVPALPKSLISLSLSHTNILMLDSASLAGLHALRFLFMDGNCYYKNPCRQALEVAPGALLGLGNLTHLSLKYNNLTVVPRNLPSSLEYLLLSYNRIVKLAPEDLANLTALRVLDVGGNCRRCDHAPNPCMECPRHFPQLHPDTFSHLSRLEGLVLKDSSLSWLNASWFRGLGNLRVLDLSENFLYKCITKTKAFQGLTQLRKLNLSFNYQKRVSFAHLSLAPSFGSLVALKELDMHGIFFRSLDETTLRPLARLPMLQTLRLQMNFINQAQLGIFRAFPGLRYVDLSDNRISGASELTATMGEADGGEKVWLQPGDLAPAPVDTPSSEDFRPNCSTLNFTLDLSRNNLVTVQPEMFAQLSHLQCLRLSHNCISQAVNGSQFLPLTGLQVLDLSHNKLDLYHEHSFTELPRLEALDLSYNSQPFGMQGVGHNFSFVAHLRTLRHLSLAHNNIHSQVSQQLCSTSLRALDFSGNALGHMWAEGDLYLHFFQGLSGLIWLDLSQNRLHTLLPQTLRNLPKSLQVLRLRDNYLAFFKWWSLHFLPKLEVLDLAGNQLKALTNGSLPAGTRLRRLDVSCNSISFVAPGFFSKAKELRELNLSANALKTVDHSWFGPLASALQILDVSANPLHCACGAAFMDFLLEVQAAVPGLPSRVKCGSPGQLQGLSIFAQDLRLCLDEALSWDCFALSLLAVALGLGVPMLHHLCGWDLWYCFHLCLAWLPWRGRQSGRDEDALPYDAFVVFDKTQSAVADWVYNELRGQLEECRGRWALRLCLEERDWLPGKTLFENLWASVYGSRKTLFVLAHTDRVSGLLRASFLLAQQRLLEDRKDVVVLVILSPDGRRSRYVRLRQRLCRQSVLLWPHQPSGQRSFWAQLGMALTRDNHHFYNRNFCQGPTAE

[5] = target: T2, Toll-like receptor 8 (Homo sapiens, UniProt Q9NR97); assay: Agonist activity at human TLR8 expressed in HEK293 cells co-expressing secreted alkaline phosphatase assessed as induction of NF-kappaB/AP-1 promoter activity by measuring increase in secreted alkaline phosphatase level by spectrophotometric method; summary of the method: as §1
T2 sequence (Q9NR97 whole entry): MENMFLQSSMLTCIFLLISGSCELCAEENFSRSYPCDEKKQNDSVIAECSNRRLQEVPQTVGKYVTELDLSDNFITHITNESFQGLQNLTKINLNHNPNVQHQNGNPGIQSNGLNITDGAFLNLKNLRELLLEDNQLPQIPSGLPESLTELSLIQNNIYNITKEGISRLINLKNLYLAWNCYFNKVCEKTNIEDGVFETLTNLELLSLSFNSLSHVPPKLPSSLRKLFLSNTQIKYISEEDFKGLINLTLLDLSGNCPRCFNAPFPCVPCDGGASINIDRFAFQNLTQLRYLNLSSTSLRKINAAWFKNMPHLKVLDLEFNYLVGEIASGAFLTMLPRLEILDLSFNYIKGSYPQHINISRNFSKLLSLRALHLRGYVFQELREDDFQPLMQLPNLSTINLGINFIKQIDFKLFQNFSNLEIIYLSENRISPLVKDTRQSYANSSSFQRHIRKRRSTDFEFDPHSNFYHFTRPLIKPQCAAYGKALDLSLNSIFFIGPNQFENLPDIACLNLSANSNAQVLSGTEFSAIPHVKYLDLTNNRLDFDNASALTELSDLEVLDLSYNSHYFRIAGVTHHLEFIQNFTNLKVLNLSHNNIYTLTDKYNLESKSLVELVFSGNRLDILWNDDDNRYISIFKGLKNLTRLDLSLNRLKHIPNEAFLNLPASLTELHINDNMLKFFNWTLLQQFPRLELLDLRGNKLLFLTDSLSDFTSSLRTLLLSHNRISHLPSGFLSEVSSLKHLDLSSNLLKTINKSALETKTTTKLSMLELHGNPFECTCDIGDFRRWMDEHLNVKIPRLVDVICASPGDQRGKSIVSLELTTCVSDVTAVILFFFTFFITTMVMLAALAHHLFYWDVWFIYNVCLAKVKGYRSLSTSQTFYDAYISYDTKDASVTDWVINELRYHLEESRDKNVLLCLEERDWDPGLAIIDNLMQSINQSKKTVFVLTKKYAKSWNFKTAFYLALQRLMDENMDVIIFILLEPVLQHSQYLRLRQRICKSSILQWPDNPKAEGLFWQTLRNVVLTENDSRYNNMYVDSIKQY

[6] = target: Toll-like receptor 4 (Homo sapiens) (UniProt O00206); assay: Activity at human TLR4 expressed in HEK293 cells co-expressing secreted alkaline phosphatase assessed as induction of NF-kappaB/AP-1 promoter activity by measuring increase in secreted alkaline phosphatase level by spectrophotometric method; summary of the method: as §1
Sequence of Toll-like receptor 4 (Homo sapiens) (O00206 whole entry): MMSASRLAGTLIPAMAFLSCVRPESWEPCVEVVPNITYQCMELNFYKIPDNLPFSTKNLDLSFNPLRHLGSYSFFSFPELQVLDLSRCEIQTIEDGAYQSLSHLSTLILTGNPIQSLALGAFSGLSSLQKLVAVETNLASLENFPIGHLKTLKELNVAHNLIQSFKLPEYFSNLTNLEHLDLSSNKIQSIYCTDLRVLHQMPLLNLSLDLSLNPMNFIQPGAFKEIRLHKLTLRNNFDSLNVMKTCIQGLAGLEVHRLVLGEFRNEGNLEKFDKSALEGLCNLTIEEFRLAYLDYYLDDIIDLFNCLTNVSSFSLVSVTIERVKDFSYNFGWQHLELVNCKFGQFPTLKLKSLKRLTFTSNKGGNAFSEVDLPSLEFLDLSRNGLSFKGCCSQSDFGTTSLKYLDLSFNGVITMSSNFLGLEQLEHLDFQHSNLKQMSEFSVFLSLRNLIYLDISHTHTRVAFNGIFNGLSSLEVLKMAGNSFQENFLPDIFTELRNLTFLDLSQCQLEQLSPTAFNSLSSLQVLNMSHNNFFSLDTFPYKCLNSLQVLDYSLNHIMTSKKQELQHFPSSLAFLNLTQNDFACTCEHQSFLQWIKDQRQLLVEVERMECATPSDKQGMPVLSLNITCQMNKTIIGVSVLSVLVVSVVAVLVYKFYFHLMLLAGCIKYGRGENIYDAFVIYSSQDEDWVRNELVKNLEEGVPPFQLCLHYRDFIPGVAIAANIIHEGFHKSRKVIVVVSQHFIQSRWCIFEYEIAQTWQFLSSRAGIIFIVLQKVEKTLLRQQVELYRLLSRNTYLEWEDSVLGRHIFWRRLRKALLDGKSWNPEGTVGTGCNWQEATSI

Row | Compound | Activity [1] | Activity [2] | Activity [3] | Activity [4] | EC50 [5] [nM] | Activity [6]
1 | CCCCNc1nc(N)nc(C)c1CCCn1cncn1 | inactive | inactive | inactive | inactive | 1050 | inactive
2 | CCCCNc1nc(N)nc(C)c1CCCN1CCN(C)CC1 | inactive | inactive | inactive | inactive | 179 | inactive
3 | CCCCNc1nc(N)nc(C)c1CCCN(C)C | inactive | inactive | inactive | inactive | 126 | inactive
4 | CCCCNc1nc(N)nc(C)c1CCCN1CCCCC1 | inactive | inactive | inactive | inactive | 133 | inactive
5 | CCCCNc1nc(N)nc(C)c1CCc1ccccc1 | inactive | inactive | inactive | inactive | 1190 | inactive
6 | CCCCNc1nc(N)nc(C)c1CCCC(C)(C)O | inactive | inactive | inactive | inactive | 1220 | inactive
7 | CCCCNc1nc(N)nc(C)c1CCCCO | inactive | inactive | inactive | inactive | 1310 | inactive
8 | C#Cc1c(C)nc(N)nc1NCCCC | inactive | inactive | inactive | inactive | 4900 | inactive
9 | CCCCNc1nc(N)nc(C)c1CCC(C)(C)O | inactive | inactive | inactive | inactive | 3140 | inactive
10 | CCCCNc1nc(N)nc(C)c1CCCN1CCNCC1 | inactive | inactive | inactive | inactive | 500 | inactive
11 | CCCCNc1nc(N)nc(C)c1CCCN1CCSCC1 | inactive | inactive | inactive | inactive | 167 | inactive
12 | CCCCNc1nc(N)nc(C)c1CCCN1C(=O)c2ccccc2C1=O | inactive | inactive | inactive | inactive | 453 | inactive
13 | CCCCNc1nc(N)nc(C)c1C#C[Si](C)(C)C | inactive | inactive | inactive | inactive | 9240 | inactive
14 | CCCCNc1nc(N)nc(C)c1CCCN1CCOCC1 | inactive | inactive | inactive | inactive | 280 | inactive
15 | CCCCNc1nc(N)nc(C)c1CCCn1ccc2ccccc21 | inactive | inactive | inactive | inactive | 1100 | inactive
16 | CCCCNc1nc(N)nc(C)c1CCCn1c(C)nc2ccccc21 | inactive | inactive | inactive | inactive | 366 | inactive
17 | CCCCNc1nc(N)nc(C)c1CCCCCc1ccccc1 | inactive | inactive | inactive | inactive | 830 | inactive
18 | CCCCNc1nc(N)nc(C)c1CCCC1CCCCC1 | inactive | inactive | inactive | inactive |  | inactive
19 | CCCCNc1nc(N)nc(C)c1CCCc1ccccc1 | inactive | inactive | inactive | inactive | 749 | inactive
20 | CCCCNc1nc(N)nc(C)c1C | inactive | inactive | inactive | inactive | 3280 | inactive
21 | CCCC#Cc1c(C)nc(N)nc1NCCCC | inactive | inactive | inactive | inactive | 5000 | inactive
22 | CCCCNc1nc(N)nc(C)c1CCCN1CCCC1 | inactive | inactive | inactive | inactive | 110 | inactive
23 | CCCCNc1nc(N)nc(C)c1CCCN(C)CCOC | inactive | inactive | inactive | inactive | 203 | inactive
24 | CCCCNc1nc(N)nc(C)c1CCCN(CC)CC | inactive | inactive | inactive | inactive | 254 | inactive
25 | CCCCNc1nc(N)nc(C)c1C#CCc1ccccc1 | inactive | inactive | inactive | inactive |  | inactive
